Experimental data reported in ChEMBL document CHEMBL1126763, “Nonpeptide angiotensin II receptor antagonists. Synthesis and biological activity of potential prodrugs of benzimidazole-7-carboxylic acids” (J Med Chem, 1993).

What was measured:
Format in all cases: functional, organism-based
Parameters in all cases: dose 0.1 mg/kg
[1] = target: T1, Angiotensin II receptor (Rattus norvegicus) (UniProt P29089+P25095+P35351); assay: Inhibitory activity on AII (100 ng/kg iv)-induced pressor response after administration at 0.1 mg/kg po in conscious male Sprague-Dawley rats at 3 h.
In short: (§1)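 Conscious male Sprague-Dawley rats received test compounds orally at 0.1 mg/kg. AII (100 ng/kg iv) was given as a pressor challenge at each time point after dosing, and percent inhibition of the pressor response was recorded. Experiments were run in duplicate (n = 2); parent drug and one ester used n = 3. Inhibition may vary by less than 30%.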

[2] = target: T1, Angiotensin II receptor (Rattus norvegicus); assay: Inhibitory activity on AII (100 ng/kg iv)-induced pressor response after administration at 0.1 mg/kg po in conscious male Sprague-Dawley rats at 2 h.; in short: as §1
[3] = target: T1, Angiotensin II receptor (Rattus norvegicus); assay: Inhibitory activity on AII (100 ng/kg iv)-induced pressor response after administration at 0.1 mg/kg po in conscious male Sprague-Dawley rats at 24 h.; in short: as §1
[4] = target: T1, Angiotensin II receptor (Rattus norvegicus); assay: Inhibitory activity on AII (100 ng/kg iv)-induced pressor response at 0.1 mg/kg po in conscious male Sprague-Dawley rats at 1 h.; in short: as §1
[5] = target: T1, Angiotensin II receptor (Rattus norvegicus); assay: Inhibitory activity on AII (100 ng/kg iv)-induced pressor response after administration at 0.1 mg/kg po in conscious male Sprague-Dawley rats at 7 h.; in short: as §1
[6] = target: T1, Angiotensin II receptor (Rattus norvegicus); assay: Inhibitory activity on AII (100 ng/kg iv)-induced pressor response after administration at 0.1 mg/kg po in conscious male Sprague-Dawley rats at 5 h.; in short: as §1
[7] = target: T1, Angiotensin II receptor (Rattus norvegicus); assay: Inhibitory effect on AII (100 ng/kg iv)-induced pressor response after administration at 0.1 mg/kg po in conscious male Sprague-Dawley rats at 0.5 h.; in short: as §1

Row | SMILES | inhibition [1] [%] | inhibition [2] [%] | inhibition [3] [%] | inhibition [4] [%] | inhibition [5] [%] | inhibition [6] [%] | inhibition [7] [%]
1 | CCCCc1nc(Cl)c(CO)n1Cc1ccc(-c2ccccc2-c2nnn[nH]2)cc1 | 21 | 12 | 17 | 1 | 34 | 35 | 5
2 | CCCCc1nc2cccc(C(=O)OCc3oc(=O)oc3C)c2n1Cc1ccc(-c2ccccc2-c2nn[nH]n2)cc1 | 88 | 81 | 55 | 63 | 77 | 75 | 32
3 | CCOc1nc2cccc(C(=O)OC(C)OC(=O)OC(CC)CC)c2n1Cc1ccc(-c2ccccc2-c2nn[nH]n2)cc1 (stereo unspecified) | 84 | 86 | 13 | 72 | 53 | 63 | 16
4 | CCCCc1nc2cccc(C(=O)OC(C)OC(=O)OC3CCCCC3)c2n1Cc1ccc(-c2ccccc2-c2nn[nH]n2)cc1 (stereo unspecified) | 81 | 84 | 47 | 85 | 79 | 78 | 58
5 | CCOc1nc2cccc(C(=O)O)c2n1Cc1ccc(-c2ccccc2-c2nnn[nH]2)cc1 | 67 | 51 | 43 | 24 |  | 85 | 7
6 | CCCCc1nc2cccc(C(=O)OCc3ccncc3)c2n1Cc1ccc(-c2ccccc2-c2nn[nH]n2)cc1 | 16 | 18 |  | 16 | 8 | 18 | 4

The next lines start with the values.

Row | inhibition [1] [%] | inhibition [2] [%] | inhibition [3] [%] | inhibition [4] [%] | inhibition [5] [%] | inhibition [6] [%] | inhibition [7] [%] | SMILES
7 | 87 | 80 | 36 | 76 | 75 | 82 | 38 | CCOc1nc2cccc(C(=O)OC(C)OC(=O)OC3CCCCC3)c2n1Cc1ccc(-c2ccccc2-c2nn[nH]n2)cc1 (stereo unspecified)
8 | 89 | 95 | 7 | 87 | 71 | 81 | 74 | CCOC(=O)OC(C)OC(=O)c1cccc2nc(OCC)n(Cc3ccc(-c4ccccc4-c4nn[nH]n4)cc3)c12 (stereo unspecified)
9 | 65 | 61 | 9 | 31 | 54 | 62 | 7 | CCOc1nc2cccc(C(=O)OCOC(=O)C3CCCC3)c2n1Cc1ccc(-c2ccccc2-c2nn[nH]n2)cc1
10 | 15 | 4 | 11 | -3 | 54 | 53 | 1 | CCOc1nc2cccc(C(=O)OCOC(=O)OC3CCCCC3)c2n1Cc1ccc(-c2ccccc2-c2nn[nH]n2)cc1
11 | 85 | 76 | 14 | 5 | 80 | 89 | 0 | CCOc1nc2cccc(C(=O)OCOC(=O)C3CCCCC3)c2n1Cc1ccc(-c2ccccc2-c2nn[nH]n2)cc1
12 | 78 | 79 | 23 | 84 | 59 | 72 | 66 | CCOc1nc2cccc(C(=O)OCOC(C)=O)c2n1Cc1ccc(-c2ccccc2-c2nn[nH]n2)cc1
13 | 79 | 84 | 12 | 91 | 67 | 80 | 70 | CCOc1nc2cccc(C(=O)OC(C)OC(=O)OC(C)C)c2n1Cc1ccc(-c2ccccc2-c2nn[nH]n2)cc1 (stereo unspecified)
14 | 80 | 80 | 3 | 36 | 64 | 61 | -3 | CCOc1nc2cccc(C(=O)OCOC(=O)/C=C/c3ccccc3)c2n1Cc1ccc(-c2ccccc2-c2nn[nH]n2)cc1
